Measurements as given in ChEMBL document CHEMBL4627393, “Discovery of Potent, Selective, and State-Dependent NaV1.7 Inhibitors with Robust Oral Efficacy in Pain Models: Structure-Activity Relationship and Optimization of Chroman and Indane Aryl Sulfonamides” (J Med Chem, 2020).

Key:
[1] = Cmax in BALB/c mouse at 10 mg/kg, po measured upto 24 hrs by LC/MS-MS analysis; assay type: ADME, organism-based; parameters: dose 10 mg/kg, route oral; conditions: in vivo
[2] = Clearance in Beagle dog at 1 mg/kg, iv administered as infusion for 15 mins by LC/MS-MS analysis; assay type: ADME, organism-based, Canis lupus familiaris; conditions: in vivo
[3] = Volume of distribution at steady state in Beagle dog at 1 mg/kg, iv administered as infusion for 15 mins by LC/MS-MS analysis; assay type: ADME, organism-based, Canis lupus familiaris; conditions: in vivo, read-out: Vdss
In short: (§1)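 Pharmacokinetics were run with an IV dose of 1 mg/kg and a PO dose of 10 mg/kg. Parameters reported were AUClast, Cmax, CL, T1/2, Vss and %F.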

[4] = AUClast in BALB/c mouse at 1 mg/kg, iv measured upto 24 hrs by LC/MS-MS analysis; assay type: ADME, organism-based; parameters: time < 24 hr, dose 1 mg/kg, route intravenous; conditions: in vivo
[5] = Oral bioavailability in BALB/c mouse at 10 mg/kg measured upto 24 hrs by LC/MS-MS analysis; assay type: ADME, organism-based; conditions: in vivo; in short: as §1
[6] = Lipophilicity, log D of the compound; assay type: physicochemical; conditions: octanol/water
[7] = Metabolic stability in human liver microsomes assessed as metabolic rate at 1 uM preincubated for 5 mins followed by NADPH addition and measured up to 30 mins by LC/MS-MS analysis; assay type: ADME, Microsome; conditions: 0.5 h
[8] = Drug concentration in brain of formalin-induced C57BL/6 mouse model of nociceptive pain at 30 mg/kg, po administered 30 mins before formalin stimulation and measured after 40 mins
[9] = Metabolic stability in dog liver microsomes assessed as metabolic rate at 1 uM preincubated for 5 mins followed by NADPH addition and measured up to 30 mins by LC/MS-MS analysis; assay type: ADME, Canis lupus familiaris, Microsome; conditions: 0.5 h
[10] = Half life in Sprague-Dawley rat at 1 mg/kg, iv measured upto 24 hrs by LC/MS-MS analysis; assay type: ADME, organism-based; conditions: in vivo
[11] = Half life in Beagle dog at 1 mg/kg, iv administered as infusion for 15 mins by LC/MS-MS analysis; assay type: ADME, organism-based, Canis lupus familiaris; conditions: in vivo
[12] = AUClast in BALB/c mouse at 10 mg/kg, po measured upto 24 hrs by LC/MS-MS analysis; assay type: ADME, organism-based; parameters: dose 10 mg/kg, time < 24 hr, route oral; conditions: in vivo
[13] = Metabolic stability in monkey liver microsomes assessed as metabolic rate at 1 uM preincubated for 5 mins followed by NADPH addition and measured up to 30 mins by LC/MS-MS analysis; assay type: ADME, Macaca mulatta, Microsome; conditions: rhesus monkey, 0.5 h
[14] = Clearance in BALB/c mouse at 1 mg/kg, iv measured upto 24 hrs by LC/MS-MS analysis; assay type: ADME, organism-based; conditions: in vivo
[15] = Cmax in Sprague-Dawley rat at 10 mg/kg, po measured upto 24 hrs by LC/MS-MS analysis; assay type: ADME, organism-based; parameters: dose 10 mg/kg, route oral; conditions: in vivo
[16] = Cmax in Sprague-Dawley rat at 1 mg/kg, iv measured upto 24 hrs by LC/MS-MS analysis; assay type: ADME, organism-based; parameters: dose 1 mg/kg, route intravenous; conditions: in vivo
[17] = Apparent permeability across apical to basolateral side in human Caco2 cells; assay type: ADME, cell-based; conditions: Caco-2
[18] = Clearance in Sprague-Dawley rat at 1 mg/kg, iv measured upto 24 hrs by LC/MS-MS analysis; assay type: ADME, organism-based; conditions: in vivo
[19] = Cmax in BALB/c mouse at 1 mg/kg, iv measured upto 24 hrs by LC/MS-MS analysis; assay type: ADME, organism-based; parameters: dose 1 mg/kg, route intravenous; conditions: in vivo
[20] = AUClast in Beagle dog at 1 mg/kg, iv administered as infusion for 15 mins by LC/MS-MS analysis; assay type: ADME, organism-based, Canis lupus familiaris; parameters: dose 1 mg/kg, time 0 - last, route intravenous; conditions: in vivo
[21] = Cmax in Beagle dog at 1 mg/kg, iv administered as infusion for 15 mins by LC/MS-MS analysis; assay type: ADME, organism-based, Canis lupus familiaris; parameters: dose 1 mg/kg, route intravenous; conditions: in vivo
[22] = Volume of distribution at steady state in BALB/c mouse at 1 mg/kg, iv measured upto 24 hrs by LC/MS-MS analysis; assay type: ADME, organism-based; conditions: in vivo, read-out: Vdss; in short: as §1
[23] = Apparent permeability across basolateral to apical side in human Caco2 cells; assay type: ADME, cell-based; conditions: Caco-2
[24] = Metabolic stability in rat liver microsomes assessed as metabolic rate at 1 uM preincubated for 5 mins followed by NADPH addition and measured up to 30 mins by LC/MS-MS analysis; assay type: ADME, Microsome; conditions: 0.5 h
[25] = Metabolic stability in mouse liver microsomes assessed as metabolic rate at 1 uM preincubated for 5 mins followed by NADPH addition and measured up to 30 mins by LC/MS-MS analysis; assay type: ADME, Microsome; conditions: 0.5 h
[26] = Volume of distribution at steady state in Sprague-Dawley rat at 1 mg/kg, iv measured upto 24 hrs by LC/MS-MS analysis; assay type: ADME, organism-based; conditions: in vivo, read-out: Vdss
[27] = AUClast in Sprague-Dawley rat at 1 mg/kg, iv measured upto 24 hrs by LC/MS-MS analysis; assay type: ADME, organism-based; parameters: dose 1 mg/kg, time < 24 hr, route intravenous; conditions: in vivo
[28] = Half life in BALB/c mouse at 1 mg/kg, iv measured upto 24 hrs by LC/MS-MS analysis; assay type: ADME, organism-based; conditions: in vivo
[29] = AUClast in Sprague-Dawley rat at 10 mg/kg, po measured upto 24 hrs by LC/MS-MS analysis; assay type: ADME, organism-based; parameters: time < 24 hr, dose 10 mg/kg, route oral; conditions: in vivo
[30] = Oral bioavailability in Sprague-Dawley rat at 10 mg/kg measured upto 24 hrs by LC/MS-MS analysis; assay type: ADME, organism-based; conditions: in vivo; in short: as §1
[31] = Bioavailability in Beagle dog at 1 mg/kg, iv administered as infusion for 15 mins followed by compound washout and subsequent compound dosing at 5 mg/kg, po measured up to 24 hrs by LC/MS-MS analysis; assay type: ADME, organism-based, Canis lupus familiaris; conditions: in vivo
[32] = Unbound drug concentration in plasma of formalin-induced C57BL/6 mouse model of nociceptive pain at 3 mg/kg, po administered 30 mins before formalin stimulation and measured after 40 mins; assay type: ADME, organism-based; conditions: in vivo
In short: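 Mice were dosed orally at 3 mg/kg 30 min before formalin challenge. Nociceptive behaviour was scored at 0–5 min (phase I) and 10–40 min (phase II). Plasma was collected at the end of the study, and the unbound drug concentration was determined.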

[33] = Cmax in Beagle dog at 1 mg/kg, iv administered as infusion for 15 mins followed by compound washout and subsequent compound dosing at 5 mg/kg, po measured up to 24 hrs by LC/MS-MS analysis; assay type: ADME, organism-based, Canis lupus familiaris; conditions: in vivo
[34] = AUClast in Beagle dog at 1 mg/kg, iv administered as infusion for 15 mins followed by compound washout and subsequent compound dosing at 5 mg/kg, po measured up to 24 hrs by LC/MS-MS analysis; assay type: ADME, organism-based, Canis lupus familiaris; conditions: in vivo

Compound	Cmax [1] [µM]	Vd [3] [L/kg]	AUC(0-t) at 24 h [4] [µM·h]	bioavailability [5] [%]	logD [6]	Drug metabolism [7] [nmol/min/mg]	Drug metabolism [9] [nmol/min/mg]	half-life [10] [h]	half-life [11] [h]	AUC(0-t) at 24 h [12] [µM·h]	Drug metabolism [13] [nmol/min/mg]	clearance [14] [mL/min/kg]	Cmax [15] [µM]	Cmax [16] [µM]	Cmax [19] [µM]	AUC(0-t) at 0.25 h [20] [µM·h]	Vd [22] [L/kg]	Drug metabolism [24] [nmol/min/mg]	Drug metabolism [25] [nmol/min/mg]	half-life [28] [h]	other results
O=S(=O)(Nc1ncccn1)c1ccc2c(c1)OCC[C@@H]2c1ccc(C(F)(F)F)cc1N1CCOCC1	9.6	0.5	12	50	2.7	0.02	0.02	2.8	11	62	0.03	2.5	2.1	2.1	2	48	0.81	0.02	0.16	4.3	clearance [2]: 0.5 mL/min/kg; brain concentration at 40 min [8]: < 1 µM; Papp A→B [17]: 37.6 ×10⁻⁶ cm/s; clearance [18]: 5.1 mL/min/kg; Cmax [21]: 4.9 µM; Papp B→A [23]: 25.4 ×10⁻⁶ cm/s; Vd [26]: 1.2 L/kg; AUC(0-t) at 24 h [27]: 5.9 µM·h; AUC(0-t) at 24 h [29]: 19 µM·h; bioavailability [30]: 31%
Cc1ccc(-c2cc(C(F)(F)F)ccc2[C@H]2CCOc3cc(S(=O)(=O)Nc4ncccn4)ccc32)cn1	18	0.4	7.6	83	2.3	0	0.02	1.9	2.5	63	0.02		19	2.6	3	19	0.6	0.02	0.04	1.5	bioavailability [31]: 51%; brain concentration at 40 min [8]: < 1 µM; Cmax [33]: 8.5 µM; Papp A→B [17]: 39.5 ×10⁻⁶ cm/s; AUC(0-t) [34]: 50 µM·h; Cmax [21]: 6.5 µM; Papp B→A [23]: 36.8 ×10⁻⁶ cm/s; Vd [26]: 0.8 L/kg; AUC(0-t) at 24 h [27]: 5.5 µM·h; AUC(0-t) at 24 h [29]: 112 µM·h; bioavailability [30]: > 100%
O=S(=O)(Nc1ncccn1)c1ccc2c(c1)OCC[C@@H]2c1ccc(C(F)(F)F)cc1-c1ccc(F)nc1	17	0.5	12	> 100	2.8	0	0.03	9.8	24	171	0.01	2.6	6.6	1.7	2	70	0.8	0	0	3.2	clearance [2]: 0.3 mL/min/kg; bioavailability [31]: 78%; Cmax [33]: 14 µM; Papp [17]: 41.8 ×10⁻⁶ cm/s; AUC(0-t) [34]: 218 µM·h; clearance [18]: 2 mL/min/kg; Cmax [21]: 5.7 µM; Papp [23]: 33.4 ×10⁻⁶ cm/s; Vd [26]: 1.2 L/kg; AUC(0-t) at 24 h [27]: 15 µM·h; AUC(0-t) at 24 h [29]: 111 µM·h; bioavailability [30]: 74%

The next lines start with results.

Cmax [1] [µM]	Vd [3] [L/kg]	AUC(0-t) at 24 h [4] [µM·h]	bioavailability [5] [%]	logD [6]	Drug metabolism [7] [nmol/min/mg]	Drug metabolism [9] [nmol/min/mg]	half-life [10] [h]	half-life [11] [h]	AUC(0-t) at 24 h [12] [µM·h]	Drug metabolism [13] [nmol/min/mg]	clearance [14] [mL/min/kg]	Cmax [15] [µM]	Cmax [16] [µM]	Cmax [19] [µM]	AUC(0-t) at 0.25 h [20] [µM·h]	Vd [22] [L/kg]	Drug metabolism [24] [nmol/min/mg]	Drug metabolism [25] [nmol/min/mg]	half-life [28] [h]	Compound	other results
15	0.3	12	89	3.7	0	0.01	4.2	7.8	107	0.02	2.7	13	2.2	2	59	0.9	0.01	0	4.2	Cn1nccc1-c1cc(C(F)(F)F)ccc1[C@H]1CCOc2cc(S(=O)(=O)Nc3ncccn3)ccc21	clearance [2]: 0.5 mL/min/kg; bioavailability [31]: 40%; Cp(f) [32]: 0.728 µM; Cmax [33]: 10 µM; Papp A→B [17]: 28 ×10⁻⁶ cm/s; AUC(0-t) [34]: 117 µM·h; clearance [18]: 3 mL/min/kg; Cmax [21]: 6.9 µM; Papp B→A [23]: 26.8 ×10⁻⁶ cm/s; Vd [26]: 0.9 L/kg; AUC(0-t) at 24 h [27]: 11 µM·h; AUC(0-t) at 24 h [29]: 114 µM·h; bioavailability [30]: 100%
4.2		2	95	3.2	0.03				19		14			0.8		2.9	0.05	0.04	2.8	O=S(=O)(Nc1nccs1)c1ccc2c(c1)OCC[C@@H]2c1ccc(C(F)(F)F)cc1-c1ccc(F)nc1	
6		2.2	68	2.2	0.05				15		14			1.3		2.2	0.04	0.1	2	Cn1nccc1-c1cc(C(F)(F)F)ccc1[C@H]1CCOc2cc(S(=O)(=O)Nc3nccs3)ccc21	
